Results of several laboratories.
Protocols differ between the studies behind these lines.
Target: Tyrosine-protein kinase ABL2 (ABL2, Homo sapiens, UniProt P42684)

With O=C(NCCCN1CCOCC1)c1ccc(Nc2ncc(Cl)c(-c3ccc(Cl)s3)n2)cc1 the remaining binding was 67% (binding, competition with immobilised ligand; 1 µM).
The remaining binding of CC1CCCN1c1nccc(-c2cnn3ncccc23)n1 (stereo not drawn) is reported as 100% (binding; 1 µM).
C[C@@H](c1ccc(-n2cnc3c(N)ncnc32)cc1)N1CCc2nn(C)c(Cc3ccccc3)c2C1=O has a remaining binding of 76% (binding, competition with immobilised ligand; 0.1 µM).
CS(=O)(=O)CCNCc1ccc(-c2ccc3ncnc(Nc4ccc(OCc5cccc(F)c5)c(Cl)c4)c3c2)o1 has a remaining binding of 100% (cell-free assay, competition with immobilised ligand; 10 µM).
With CN(C)c1nccc(-c2cnn3ncccc23)n1 the remaining binding was 99% (binding; 1 µM).
For CS(=O)(=O)c1cc(C2(NC(=O)c3cncc4c3cnn4-c3ccc(F)cc3)CC2)ccn1, the remaining binding was 95% (cell-free assay, competition with immobilised ligand; 1 µM).
CNC(=O)c1cc(Oc2ccc(NC(=O)Nc3ccc(Cl)c(C(F)(F)F)c3)cc2)ccn1 has a remaining binding of 33% (cell-free assay, competition with immobilised ligand; 10 µM).
With C[C@H]1CCN(c2nccc(-c3cnn4ncccc34)n2)C1 the remaining binding was 78% (binding; 1 µM).
With COc1cnc(Nc2cccc(S(N)(=O)=O)c2)nc1N1CCN(c2ccccc2)C(=O)C1 the remaining binding was 100% (binding, competition with immobilised ligand; 1 µM).
O=C(NCC1CCOCC1)c1n[nH]cc1NC(=O)c1c(F)cccc1F gave a remaining binding of 100% (binding, competition with immobilised ligand; 1 µM).
For CNC(=O)[C@@H]1CC[C@@H](n2c(-c3ccc4cnccc4c3)nc3ccc(C(=O)NCc4cccc(C(N)=O)c4)cc32)C1, the remaining binding was 98% (binding, competition with immobilised ligand; 1 µM).
For C=CC(=O)N1CCC(C(=O)NCC(=O)N2CCN(c3nc(-c4cnc(N)nc4C(F)F)nc(N4CCOCC4)n3)CC2)CC1, the remaining binding was 91% (binding, competition with immobilised ligand; 1 µM).
CN(C)c1ncc(F)c(-c2cnn3ncccc23)n1 gave a remaining binding of 100% (binding; 1 µM).
CC(C)(O)c1cncc(-c2nc3ccc(F)cc3n2C2CC2)c1 has a remaining binding of 100% (cell-free assay, competition with immobilised ligand; 1 µM).
Cc1c(-c2ccccc2)oc2c(C(=O)OCCN3CCCCC3)cccc2c1=O has a remaining binding of 100% (cell-free assay, competition with immobilised ligand; 0.1 µM).
Cn1nc(C(F)(F)F)cc1-c1cnc(N2CCc3cc(S(=O)(=O)Nc4c(F)cc(Cl)cc4F)cc(N4CCCC4=O)c32)nc1 gave a remaining binding of 100% (cell-free assay, competition with immobilised ligand; 1 µM).
With c1cncc(-c2cccc(Nc3nccc(NC4CCCCC4)n3)c2)c1 the remaining binding was 56% (binding, competition with immobilised ligand; 10 µM).
CCN(CC)CCNC(=O)c1c(C)[nH]c(/C=C2\C(=O)Nc3ccc(F)cc32)c1C gave a remaining binding of 92% (cell-free assay, competition with immobilised ligand; 0.1 µM).
With N#Cc1ccc(Nc2ccc3[nH]c(=O)[nH]c3c2)c(Cl)c1 the remaining binding was 93% (cell-free assay, competition with immobilised ligand; 1 µM).
The remaining binding of N[C@@H]1CCN(c2nccc(-c3cnn4ncccc34)n2)C1 is reported as 96% (binding; 1 µM).
For COc1ncc2cc3ccccc3nc2c1C#N, the remaining binding was 96% (cell-free assay, competition with immobilised ligand; 5 µM).
For CSc1cccnc1N1CCN(Cc2nc3ccccc3[nH]2)CC1, the remaining binding was 98% (cell-free assay, competition with immobilised ligand; 1 µM).
CN1CC[C@H](c2c(O)cc(O)c3c(=O)cc(-c4ccccc4Cl)oc23)[C@H](O)C1 gave a remaining binding of 80% (cell-free assay, competition with immobilised ligand; 10 µM).
With CS(=O)(=O)N1CCCC(NC(=O)[C@H](CCC2CCCCC2)NC(=O)c2ccc(CNC(=O)c3cnc4ccccn34)cc2)C1 (stereo partly drawn) the remaining binding was 56% (cell-free assay, competition with immobilised ligand; 0.1 µM).
For CN(CCCC(F)(F)F)c1nccc(-c2cnn3ncccc23)n1, the remaining binding was 93% (binding; 1 µM).
With CCN(CC)Cc1cc(Nc2ccnc3cc(Cl)ccc23)ccc1O the remaining binding was 100% (cell-free assay, competition with immobilised ligand; 10 µM).
With N#CC1(c2ccccn2)CCN(Cc2cc(C(=O)N3CCCC3)c(=O)n3ccccc23)CC1 the remaining binding was 100% (cell-free assay, competition with immobilised ligand; 1 µM).
O=C(c1ccc(Nc2nccc(-c3cc4ccccc4s3)n2)cc1)N1CCC(N2CCCC2)CC1 gave a remaining binding of 77% (binding, competition with immobilised ligand; 1 µM).
The remaining binding of CNCc1ccccc1-c1csc([C@@H](C)Nc2nc(C)nc3cc(OC)c(OC)cc23)c1 is reported as 100% (cell-free assay, competition with immobilised ligand; 1 µM).
For COc1cc2ncnc(Nc3ccc(F)c(Cl)c3)c2cc1OCCCN1CCOCC1, the remaining binding was 100% (cell-free assay, competition with immobilised ligand; 0.1 µM).
